Values joined by “and” are separate entries in the source; they are usually repeats but may differ in a detail not shown here. Equal values may be shown once. Read-outs that look alike come from different tables or passages of the source.
Assays:
[1] = Cyclic voltammetry in DMSO; format: physicochemical; settings: 200 mV s^–1
In short: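 Flavone at ~2−2.5 mM in DMSO with 0.1 M n-Bu4NPF6 under Ar at 25 °C. Three-electrode cell: polished glassy carbon disk (0.07 cm2) working electrode, Pt wire counter, KCl(3 M)/Ag/AgCl reference (+210 mV vs NHE). Sweep rates 50 mV s−1 to 6 V s−1; peak potentials read at 200 mV s−1. E1/2 taken from the […] reduction wave.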

[2] = cited from earlier work
[3] = Spectrophotometric titrations with FeNTA at pH 7.4; format: physicochemical; settings: CH3OH/H2O (80/20 w/w), pH = 7.4 (HEPES), I = 0.1 M, 25.0(2) °C, nc = no complexation
In short: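 FeNTA made fresh from Fe(III) and solid NTA (~1:1, slight NTA excess) with a few drops of HClO4, then brought to pH 7.4 with 0.1 M HEPES. Flavone (stock ~10−5 M range) in 0.1 M HEPES pH 7.4 CH3OH/H2O was titrated with FeNTA. UV-vis spectra recorded at 25.0(2) °C, l = 1 cm. Constants fitted with Specfit. Ternary complexes checked by negative-mode ESI-MS.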

[4] = CH3OH/H2O (80/20 w/w); I = 0.1 M (NEt4ClO4); 25.0(2) °C; [H^+] = 10^–2 M; cited from earlier work
[5] = UV–vis absorption spectrophotometric titrations versus pH; format: physicochemical; settings: CH3OH/H2O (80/20 w/w); I = 0.1 M (NEt4ClO4); T = 25.0(2) °C
In short: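 Flavone at 10−5−10−4 M in CH3OH/H2O was acidified, then titrated with base over 2 < pH < 12, with full equilibration after each addition. Spectra taken through a quartz immersion probe (l = 1 cm). Specfit analysis gave the 6-OH protonation constants and the spectra of the protonated species.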

[6] = Diffusion-ordered spectroscopy NMR; format: physicochemical
[7] = Stability of the flavone toward oxidation during the kinetic measurements; format: physicochemical; settings: acidic conditions; CH3OH/H2O (80/20 w/w)

SMILES: O=c1cc(-c2ccccc2)oc2ccccc12 [F, 2-phenyl-chromone, reference compound]
- E1/2 of the quasireversible signal (carbonyl) [1]: −1.59 V/KCl(3 M)/Ag/AgCl

SMILES: O=c1cc(-c2ccccc2)oc2cccc(O)c12 [5-OH-flavone]
- pKa (5-OH) ([2]; CH3OH/water 1/1 w/w): 11.34
- pKa (5-OH) ([2]; dioxane/water 1/1 w/w): 11.44

SMILES: COc1ccc(-c2cc(=O)c3c(O)c(OC)c(OC)cc3o2)cc1 [salvigenin, reference compound]
- log K*L·FeNTA (3σ), stability constant of the ferric NTA complex [3]: 5.8(7)
- log K*FFe, conditional stability constant of the ferric complex [4]: 5.8(2)

SMILES: COc1ccc(-c2cc(=O)c3c(O)c(O)c(OC)cc3o2)cc1 [FOMe, ladanein]
- log K^h (±σ), protonation constant (6-OH group) [5]: 10.33(5)
- log K*L·FeNTA (3σ), stability constant of the ferric NTA complex [3]: 4.7(4)
- log K*L·FeNTA (3σ), stability constant of the ferric NTA complex ([3]; listed as FOMe/ladanein): 4.7(4) and 4.9(6)
- E1/2 of the quasireversible signal (carbonyl) [1]: −1.93 V/KCl(3 M)/Ag/AgCl
- D0, diffusion coefficient [6]: 2.34 × 10^–6 cm^2 s^–1
- stability of the free ligand in the absence of Fe(III) [7]: remained unaltered over a long period
- log K*FFe, conditional stability constant of the ferric complex [4]: 6.0(3)

SMILES: O=c1cc(-c2ccc(O)cc2)oc2cc(O)cc(O)c12 [apigenin]
- log K*FFe, conditional stability constant of the ferric complex [4]: 5.5(1)

Source: publication PMC6648324 (ACS Omega, 2019)
